From ChEMBL document CHEMBL1128606, “Nucleosides and nucleotides. 141. Chemical stability of a new antitumor nucleoside, 2'-C-cyano-2'-deoxy-1-beta-D-arabino-pentofuranosylcytosine in alkaline medium: formation of 2'-C-cyano-2'-deoxy-1-beta-D-ribo-pentofuranosylcytosine and its antitumor activity” (J Med Chem, 1995)

Experiments:
[1] = Kinetic parameter of epimerization at a salt concentration (0.01 M) of in Tris.HCl buffer(pH 9.0) and 37 degree C (or )in RMPI 1640 cell culture medium containing 10%FCS; assay type: ADME, cell-based; settings: rmpi 1640, pH 9
Summary of the method: (§1)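 Starting nucleoside (3 mg, 0.012 mmol) in 1 mL Tris-HCl (pH 7.5–10.3; 10 mM unless salt varied to 0.01–1 M at pH 9.0) or RPMI 1640 with 10% FCS, 37 °C. Timed samples analyzed by C-18 HPLC, 2.5% aqueous MeOH, 254 nm; peak areas corrected by ε. Rate constants k12, k21, k13, k23 obtained by nonlinear least-squares fit to compartment model; t1/2 reported.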

[2] = Kinetic parameter of epimerization at a salt concentration (0.1 M) of in Tris.HCl buffer(pH 9.0) and 37 degree C (or )in RMPI 1640 cell culture medium containing 10%FCS; assay type: ADME, cell-based; settings: rmpi 1640, pH 9; summary of the method: as §1
[3] = Kinetic parameter of epimerization at a salt concentration (1 M) of in Tris.HCl buffer(pH 9.0) and 37 degree C (or )in RMPI 1640 cell culture medium containing 10%FCS; assay type: ADME, cell-based; settings: rmpi 1640, pH 9; summary of the method: as §1
[4] = Kinetic parameter of epimerization in Tris.HCl buffer at a pH 10.0 (or )in RMPI 1640 cell culture medium containing 10%FCS; assay type: ADME, cell-based; settings: rmpi 1640, pH 10; summary of the method: as §1
[5] = Kinetic parameter of epimerization in Tris.HCl buffer at a pH 7.5 (or )in RMPI 1640 cell culture medium containing 10%FCS; assay type: ADME, cell-based; settings: rmpi 1640, pH 7.5; summary of the method: as §1
[6] = Kinetic parameter of epimerization in Tris.HCl buffer at a pH 8.0 (or )in RMPI 1640 cell culture medium containing 10%FCS; assay type: ADME, cell-based; settings: rmpi 1640, pH 8; summary of the method: as §1
[7] = Kinetic parameter of epimerization in Tris.HCl buffer at a pH 9.0 (or )in RMPI 1640 cell culture medium containing 10%FCS; assay type: ADME, cell-based; settings: rmpi 1640, pH 9; summary of the method: as §1
[8] = Kinetic parameter of epimerization in Tris.HCl buffer at a pH 9.6 (or )in RMPI 1640 cell culture medium containing 10%FCS; assay type: ADME, cell-based; settings: rmpi 1640, pH 9.6; summary of the method: as §1
[9] = Kinetic parameter of epimerization in Tris.HCl buffer at a pH 10.0(or )in RMPI 1640 cell culture medium containing 10%FCS; assay type: ADME, cell-based; settings: rmpi 1640, pH 10; summary of the method: as §1
[10] = Degradation of CNDAC at 0.01 M concentration in Tris-degrees C; assay type: ADME; settings: Tris buffer; summary of the method: as §1
[11] = Degradation of CNDAC at 0.1 M concentration in Tris-degrees C; assay type: ADME; settings: Tris buffer; summary of the method: as §1
[12] = Degradation of CNDAC at 10 pH in Tris-degrees C; assay type: ADME; settings: Tris buffer, pH 10; summary of the method: as §1
[13] = Degradation of CNDAC at 7.5 pH in Tris-degrees C; assay type: ADME; settings: Tris buffer, pH 7.5; summary of the method: as §1
[14] = Degradation of CNDAC at 8 pH in Tris-degrees C; assay type: ADME; settings: Tris buffer, pH 8; summary of the method: as §1
[15] = Degradation of CNDAC at 9 pH in Tris-degrees C; assay type: ADME; settings: Tris buffer, pH 9; summary of the method: as §1
[16] = Degradation of CNDAC at 9.6 pH in Tris-degrees C; assay type: ADME; settings: Tris buffer, pH 9.6; summary of the method: as §1
[17] = test system: MKN-74; experiment: In Vitro cell growth inhibitory activity of CNDAC Stomach Carcinoma MKN-74 (1*10e3) cell lines on 20-min exposure; assay type: functional, cell-based, Homo sapiens
Summary of the method: (§2)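 MTT assay. Cells seeded (WiDr 5×10^2, SBC-5 2.5×10^2, MKN-74 1×10^3 per well), 24 h preincubation at 37 °C, 5% CO2. Graded drug concentrations added in tetraplicate for 20 min or 48 h, then washed three times with medium and cultured to 6 days from drug addition. MTT 1 mg/mL for 4 h, DMSO solubilization, A540. IC50 read graphically from dose-response curve.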

[18] = test system: MKN-74; experiment: In Vitro cell growth inhibitory activity of CNDAC Stomach Carcinoma MKN-74 (1*10e3) cell lines on 48-h exposure; assay type: functional, cell-based, Homo sapiens; summary of the method: as §2
[19] = test system: Mus musculus; experiment: In vivo antileukemic activity of CNDAC against P388 mouse leukemic cells by ip administration of dose 100 (mg/kg/day); assay type: functional
Summary of the method: (§3)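 Female CDF1 mice, 6 weeks old (n = 6), implanted ip with 1×10^6 viable P388 cells maintained by weekly ip passage in DBA/2 mice. Drug in saline (0.1 mL/10 g body weight) given ip on days 1–5. T/C is treated vs untreated median survival time. Weight change is day 7 minus day 1 average.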

[20] = test system: Mus musculus; experiment: In vivo antileukemic activity of CNDAC against P388 mouse leukemic cells by ip administration of dose 200 (mg/kg/day); assay type: functional; summary of the method: as §3
[21] = test system: Mus musculus; experiment: In vivo antileukemic activity of CNDAC against P388 mouse leukemic cells by ip administration of dose 50 (mg/kg/day); assay type: functional; summary of the method: as §3
[22] = test system: Mus musculus; experiment: In vivo antileukemic activity of CNDAC against P388 mouse leukemic cells by ip administration of dose 25 (mg/kg/day); assay type: functional; summary of the method: as §3
[23] = test system: SBC-5; experiment: In Vitro cell growth inhibitory activity of CNDAC against Small Cell Lung Carcinoma-5 (2.5*10e2) cells on 20-min exposure; assay type: functional, cell-based; settings: Homo sapiens, SBC-5, 20 min; summary of the method: as §2
[24] = test system: SBC-5; experiment: In Vitro cell growth inhibitory activity of CNDAC against Small Cell Lung Carcinoma-5 (2.5*10e2) cells on 48-h exposure; assay type: functional, cell-based, Homo sapiens; summary of the method: as §2
[25] = test system: WiDr; experiment: In Vitro cell growth inhibitory activity of CNDAC against Human Colon Carcinoma WiDr 5*10e2 cells on 20- min exposure; assay type: functional, cell-based; summary of the method: as §2
[26] = test system: WiDr; experiment: In Vitro cell growth inhibitory activity of CNDAC against Human Colon Carcinoma WiDr 5*10e2 cells on 48-h exposure; assay type: functional, cell-based; summary of the method: as §2
[27] = Degradation of CNDAC at 1 M concentration in Tris-degrees C; assay type: ADME; settings: Tris buffer; summary of the method: as §1

With `N#C[C@H]1[C@H](O)[C@@H](CO)O[C@H]1n1ccc(N)nc1=O` (stereo in doubt; form 1) [TAS-109] the K12 [1] was 0.88 h⁻¹, the “K13+K23” value [1] was 0.09 h⁻¹ and the K21 [1] was 0.6 h⁻¹. The K12 [2] was 1.88 h⁻¹, the “K13+K23” value [2] was 0.19 h⁻¹ and the K21 [2] was 1.16 h⁻¹. The K12 [3] was 2.31 h⁻¹, the “K13+K23” value [3] was 0.3 h⁻¹ and the K21 [3] was 1.35 h⁻¹. For the same compound, the K12 [4] was 6.18 h⁻¹, the “K13+K23” value [4] was 0.69 h⁻¹ and the K12 [5] was 0.062 h⁻¹. For the same compound, the “K13+K23” value [5] was 0.009 h⁻¹, the K21 [5] was 0.037 h⁻¹ and the K12 [6] was 0.22 h⁻¹. The “K13+K23” value [6] was 0.02 h⁻¹, the K21 [6] was 0.14 h⁻¹ and the K12 [7] was 0.88 h⁻¹. For the same compound, the “K13+K23” value [7] was 0.09 h⁻¹, the K21 [7] was 0.6 h⁻¹ and the K12 [8] was 2.14 h⁻¹. For the same compound, the “K13+K23” value [8] was 0.26 h⁻¹, the K21 [8] was 1.41 h⁻¹ and the K21 [9] was 4.07 h⁻¹. For the same compound, the half-life [10] was 60 min, the half-life [11] was 30 min and the half-life [12] was 8.4 min. The half-life [13] was 38 h, the half-life [14] was 240 min and the half-life [15] was 60 min. The half-life [16] was 27 min, the IC50 [17] was 24.9 µM and the IC50 ([18]; Homo sapiens, MKN-74, 48 h) was 0.15 µM. The T/C [19] was 311%, the T/C [20] was 333% and the T/C [21] was 300%. The T/C [22] was 300%, the Weight change [22] was 0.3 g and the IC50 [23] was 7.14 µM. The IC50 ([24]; Homo sapiens, SBC-5, 48 h) was 0.222 µM, the IC50 [25] was 16.5 µM and the IC50 ([26]; Homo sapiens, WiDr, 48 h) was 0.157 µM. The half-life [27] was 21 min.
Work on `N#C[C@H]1[C@H](O)[C@@H](CO)O[C@H]1n1ccc(N)nc1=O` (stereo in doubt; form 2) [TAS-109] yielded an IC50 [17] of 265 µM, an IC50 ([18]; mkn-74) of 0.206 µM and a T/C [19] of 180%. It also gave a Weight change [19] of 0.7 g, a T/C [20] of 203% and a Weight change [20] of 0.9 g. For the same compound, the T/C [21] was 164%, the Weight change [21] was 0.9 g and the T/C [22] was 138%. The Weight change [22] was 1.6 g, the IC50 [23] was 7.14 µM and the IC50 ([24]; sbc-5) was 0.367 µM. The IC50 [25] was 16.5 µM and the IC50 ([26]; widr) was 0.306 µM.
